This note sets out measurements from ChEMBL document CHEMBL4371016, “Proline- and Arginine-Rich Peptides as Flexible Allosteric Modulators of Human Proteasome Activity” (J Med Chem, 2019).

Structures are written as SMILES. Active and inactive are the calls of the source. No cut-off for these calls is given here. Residues, ends and D or L forms follow the SMILES beside them.

In assay [1] the target is T1, Proteasome Macropain subunit MB1 (Homo sapiens) (UniProt P28074).
T1 sequence (whole entry): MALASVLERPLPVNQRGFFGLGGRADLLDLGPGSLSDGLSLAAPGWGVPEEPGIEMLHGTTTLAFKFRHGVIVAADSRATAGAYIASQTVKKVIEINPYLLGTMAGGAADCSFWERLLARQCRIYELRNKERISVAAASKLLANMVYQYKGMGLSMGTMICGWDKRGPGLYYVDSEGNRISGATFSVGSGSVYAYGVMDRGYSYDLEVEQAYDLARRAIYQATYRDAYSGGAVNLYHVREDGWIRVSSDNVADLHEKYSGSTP
Kind of assay: Positive allosteric modulation of latent human erythrocytes 20S proteasome chymotrypsin like activity at 25 uM using Suc-LLVY-AMC as substrate measured every 2 mins up to 60 mins by fluorescence assay relative to control.

Assay [2] concerns the target T1, Proteasome Macropain subunit MB1 (Homo sapiens). Kind of assay: Positive allosteric modulation of latent human erythrocytes 20S proteasome chymotrypsin like activity using LFP as substrate measured every 2 mins up to 60 mins by fluorescence assay.
Assay [3] shares this target. Kind of assay: Negative allosteric modulation of SDS-activated human erythrocytes 20S proteasome chymotrypsin like activity up to 10 uM using LFP as substrate measured every 2 mins up to 60 mins by fluorescence assay.
Assay [4] addresses T2, 20S proteasome (Homo sapiens) (UniProt P49721+P20618+P28074+P28062+P28065+P28072+P25786+P25787+P25788+P25789+P28066+P60900+O14818+Q8TAA3+P40306+A5LHX3+P49720+P28070+Q99436). Kind of assay: Negative allosteric modulation of SDS-activated human erythrocytes 20S proteasome assessed as reduction in human alpha-synuclein degradation at 1 uM after 1 hr by SDS-PAGE analysis. The method in brief:
(§1)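 Human α-synuclein or yeast enolase digested by human 20S activated with 0.01% SDS (20S:substrate 1:100 pmol α-syn, 1:10 pmol enolase) in 20 mM HEPES pH 7.4 at 37 °C for 1 h (α-syn) or 4 h (enolase). DMSO at or below 0.05%. SDS–PAGE (12% or 10%) with Coomassie staining; remaining substrate densitometry as percent of control; at least three experiments, mean ± SEM.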

Assay [5] has as its target T2, 20S proteasome (Homo sapiens). Kind of assay: Positive allosteric modulation of SDS-activated human erythrocytes 20S proteasome assessed as increase in yeast enolase degradation at 10 uM after 4 hr by SDS-PAGE analysis.
Assay [6] shares this target. Kind of assay: Positive allosteric modulation of SDS-activated human erythrocytes 20S proteasome assessed as increase in human alpha-synuclein degradation at 10 uM after 1 hr by SDS-PAGE analysis.
In assay [7] the target is T3, Proteasome component C5 (Homo sapiens) (UniProt P20618).
T3 sequence (whole entry): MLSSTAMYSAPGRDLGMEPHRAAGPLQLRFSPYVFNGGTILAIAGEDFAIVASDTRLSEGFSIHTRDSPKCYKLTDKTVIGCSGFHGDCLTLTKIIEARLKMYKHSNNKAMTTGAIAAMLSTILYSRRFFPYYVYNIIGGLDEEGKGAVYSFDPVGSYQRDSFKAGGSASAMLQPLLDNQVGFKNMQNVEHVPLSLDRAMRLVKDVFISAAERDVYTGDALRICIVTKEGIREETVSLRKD
Kind of assay: Positive allosteric modulation of latent human erythrocytes 20S proteasome caspase like activity at 10 uM measured every 1 min up to 60 mins by fluorescence assay relative to control.

Assay [8] deals with T2, 20S proteasome (Homo sapiens). Kind of assay: Positive allosteric modulation of SDS-activated human erythrocytes 20S proteasome assessed as increase in yeast enolase degradation at 1 uM after 4 hr by SDS-PAGE analysis relative to control.
Assay [9] has as its target Proteasome subunit beta type-6 (Homo sapiens) (UniProt P28072). Kind of assay: Positive allosteric modulation of latent human erythrocytes 20S proteasome caspase like activity at 10 uM using Z-LLE-AMC as substrate measured every 1 min up to 60 mins by fluorescence assay relative to control.
Assay [10] concerns the target T1, Proteasome Macropain subunit MB1 (Homo sapiens). Kind of assay: Positive allosteric modulation of 1 uM Rpt5-activated human erythrocytes 20S proteasome chymotrypsin like activity up to 10 uM using Suc-LLVY-AMC as substrate measured every 1 min up to 60 mins by fluorescence assay.
Assay [11] has the same target. Kind of assay: Negative allosteric modulation of 10 uM Rpt5-activated human erythrocytes 20S proteasome chymotrypsin like activity up to 10 uM using Suc-LLVY-AMC as substrate measured every 1 min up to 60 mins by fluorescence assay.
Assay [12] shares this target. Kind of assay: Positive allosteric modulation of latent human erythrocytes 20S proteasome chymotrypsin like activity at 25 uM using LFP as substrate measured every 2 mins up to 60 mins by fluorescence assay relative to control.
Assay [13] has the same target. Kind of assay: Stimulation of 20S proteasome chymotrypsin like activity in human primary fibroblasts at 10 uM preincubated for 24 hrs followed by Suc-LLVY-AMC substrate addition and measured at 2 mins interval up to 60 mins by fluorescence assay relative to control. The method in brief:
(§2)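 Fibroblasts (GM04390, 3% O2, 37 °C) exposed to 0.1–20 μM peptide or DMSO for 24 h after Optimem switch. Cells scraped, lysed in 50 mM Tris/HCl pH 7.4, 5 mM MgCl2, 1 mM DTT by mechanical lysis and freeze fractionation. Bradford-normalised lysate (1 μg in 100 μL) incubated with 50 μM Suc-LLVY-AMC; fluorescence ex 370/em 460 nm.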

Assay [14] shares this target. Kind of assay: Stimulation of 20S proteasome chymotrypsin like activity in human primary fibroblasts preincubated for 24 hrs followed by Suc-LLVY-AMC substrate addition and measured at 2 mins interval up to 60 mins by fluorescence assay. In a few lines: as §2
The target in assay [15] is T2, 20S proteasome (Homo sapiens). Kind of assay: Effect on alpha-face conformations of latent human erythrocytes 20S proteasome assessed as open state conformation at 1 uM by atomic force microscopic method (reference value: 7%).
The target is the same in assay [16]. Kind of assay: Effect on alpha-face conformations of latent human erythrocytes 20S proteasome assessed as intermediate state conformation at 1 uM by atomic force microscopic method (reference value: 22%).
The target of assay [17] is T1, Proteasome Macropain subunit MB1 (Homo sapiens). Kind of assay: Positive allosteric modulation of latent human erythrocytes 20S proteasome chymotrypsin like activity at 5 uM using Suc-LLVY-AMC as substrate measured every 2 mins up to 60 mins by fluorescence assay relative to control.
Assay [18] has the same target. Kind of assay: Positive allosteric modulation of latent human erythrocytes 20S proteasome chymotrypsin like activity up to 10 uM using LFP as substrate measured every 2 mins up to 60 mins by fluorescence assay.
Assay [19] has as its target T2, 20S proteasome (Homo sapiens). Kind of assay: Negative allosteric modulation of SDS-activated human erythrocytes 20S proteasome assessed as reduction in human alpha-synuclein degradation at 10 uM after 1 hr by SDS-PAGE analysis. In a few lines: as §1
Assay [20] shares this target. Kind of assay: Negative allosteric modulation of SDS-activated human erythrocytes 20S proteasome assessed as reduction in yeast enolase degradation at 1 uM after 4 hr by SDS-PAGE analysis.
Assay [21] has the same target. Kind of assay: Negative allosteric modulation of SDS-activated human erythrocytes 20S proteasome assessed as reduction in yeast enolase degradation at 10 uM after 4 hr by SDS-PAGE analysis.
Assay [22] addresses T1, Proteasome Macropain subunit MB1 (Homo sapiens). Kind of assay: Positive allosteric modulation of latent human erythrocytes 20S proteasome chymotrypsin like activity up to 10 uM using LFP as substrate measured every 2 mins up to 60 mins by fluorescence assay.
Assay [23] concerns the target Proteasome Macropain subunit (Homo sapiens) (UniProt P49721). Kind of assay: Negative allosteric modulation of SDS-activated human erythrocytes 20S proteasome trypsin like activity at 10 uM using Boc-LRR-AMC as substrate measured every 2 mins up to 60 mins by fluorescence assay.
The target in assay [24] is T3, Proteasome component C5 (Homo sapiens). Kind of assay: Negative allosteric modulation of SDS-activated human erythrocytes 20S proteasome caspase like activity at lower concentration using Z-LLE-AMC as substrate measured every 2 mins up to 60 mins by fluorescence assay.

Proteasome subunit beta type-6 (Homo sapiens), sequence (P28072 whole entry, looked up): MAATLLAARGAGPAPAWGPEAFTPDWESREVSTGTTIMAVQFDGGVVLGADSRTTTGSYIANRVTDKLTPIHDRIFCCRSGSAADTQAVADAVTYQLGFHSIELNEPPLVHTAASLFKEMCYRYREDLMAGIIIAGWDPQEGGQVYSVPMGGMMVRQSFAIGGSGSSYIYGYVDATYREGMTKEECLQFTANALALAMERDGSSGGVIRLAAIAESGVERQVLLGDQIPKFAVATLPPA
Proteasome Macropain subunit (Homo sapiens), sequence (P49721 whole entry): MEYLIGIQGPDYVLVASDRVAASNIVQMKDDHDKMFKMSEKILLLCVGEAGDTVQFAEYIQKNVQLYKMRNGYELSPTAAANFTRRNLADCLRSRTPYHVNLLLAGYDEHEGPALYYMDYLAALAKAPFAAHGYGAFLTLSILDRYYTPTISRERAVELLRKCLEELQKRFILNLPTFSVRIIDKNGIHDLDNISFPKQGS

As for `CC(C)C[C@H](NC(=O)[C@@H]1CCCN1C(=O)[C@@H]1CCCN1C(=O)[C@@H]1CCCN1C(=O)[C@@H]1CCCN1C(=O)[C@H](CCCNC(=N)N)NC(=O)[C@H](CCCNC(=N)N)NC(=O)[C@@H](N)CCCNC(=N)N)C(=O)N[C@@H](Cc1ccc(O)cc1)C(=O)N[C@@H](C)C(=O)O` (H-RRRPPPPLYA-OH), the fold change (FC) was less than 7 in [1], 5 to 7 in assay [7] and 5 to 7 in [9]. The Activity entry in assay [2] is “Dose-dependent effect”. Also, the outcome in [3] and in assay [4] was inactive. Also, the outcome in [5], in assay [6] and in assay [8] was Active.
As for `C[C@H](NC(=O)[C@H](Cc1ccc(O)cc1)NC(=O)[C@H](Cc1ccc(O)cc1)NC(=O)[C@@H]1CCCN1C(=O)[C@@H]1CCCN1C(=O)[C@@H]1CCCN1C(=O)[C@@H]1CCCN1C(=O)[C@H](CCCNC(=N)N)NC(=O)[C@H](CCCNC(=N)N)NC(=O)[C@@H](N)CCCNC(=N)N)C(=O)O` (H-RRRPPPPYYA-OH), the fold change (FC) in [10] was 2; in [1], less than 7; in assay [12], 14; in assay [13], 3; in assay [7] it was 5 to 7; in [8] it was more than 2. Besides, the fold change (FC) in assay [9] lay within 5 to 7. Besides, the outcome in assay [11], in assay [3] and in assay [4] was inactive. Further, the Activity result is “Dose-dependent effect” in [2], “Dose-dependent effect” in [14], 18% in assay [15] and 36% in [16]. Also, the outcome in [5] and in assay [6] was Active.
Compound `CC(C)C[C@H](NC(=O)[C@H](Cc1ccc(O)cc1)NC(=O)[C@H](CCCNC(=N)N)NC(=O)[C@H](CCCNC(=N)N)NC(=O)[C@@H](N)CCCNC(=N)N)C(=O)N1CCC[C@H]1C(=O)N[C@@H](CCCNC(=N)N)C(=O)N[C@@H](Cc1c[nH]c2ccccc12)C(=O)NCC(N)=O` (H-RRRYLPRWG-NH2) had a fold change (FC) in assay [17] of 2. Moreover, the result in assay [18], in assay [20], in assay [21] and in assay [22] was inactive. Besides, the outcome in assay [3], in assay [19], in [23] and in assay [24] was Active.
